# ChEMBL document CHEMBL4689842, “EUbOPEN Chemogenomics Library wave 1” (2021)
# Several values for one entry are separate records, joined by “and”; a condition that tells them apart may be missing. Equal values may be shown once.
# Tested on: HEK-293T
# Assay: Multiplex assay against HEK293T;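 as to Population Tubulin-Different-Phenotype (%): share of the cells with healthy nuclei that show this phenotype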
# Type: toxicity, cell-based
# Conditions: human
# Outline: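 Cells were classed with CellPathfinder machine-learning gating, first as Hoechst high-intensity objects or normal cells, then (normal cells) as healthy, pyknosed or fragmented nuclei, and finally (pyknosed cells) as mitotic or apoptotic. Staining of live cells at seeding used Hoechst33342, BioTracker Green Microtubule Cytoskeleton Dye, MitoTracker Red and Annexin V Alexa Fluor 680, with imaging on a CQ1 microscope at 37°C and 5% CO2 after compound addition. Tubulin, mitochondrial-mass and membrane-permeability phenotypes are per cents of healthy-nucleus cells.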
# [1] = 12 h, 1 µM, compound concentration 1 uM, replicate 1
# [2] = 12 h, 1 µM, compound concentration 1 uM, replicate 2
# [3] = 12 h, 10 µM, compound concentration 10 uM, replicate 1
# [4] = 12 h, 10 µM, compound concentration 10 uM, replicate 2
# [5] = 24 h, 1 µM, compound concentration 1 uM, replicate 1
# [6] = 24 h, 1 µM, compound concentration 1 uM, replicate 2
# [7] = 24 h, 10 µM, compound concentration 10 uM, replicate 1
# [8] = 24 h, 10 µM, compound concentration 10 uM, replicate 2
# [9] = 48 h, 1 µM, compound concentration 1 uM, replicate 1
# [10] = 48 h, 1 µM, compound concentration 1 uM, replicate 2
# [11] = 48 h, 10 µM, compound concentration 10 uM, replicate 1
# [12] = 48 h, 10 µM, compound concentration 10 uM, replicate 2
compound,measurement,setting,value
CS(=O)(=O)N1CCCC(NC(=O)[C@H](CCC2CCCCC2)NC(=O)c2ccc(CNc3ncnc4c3nnn4-c3ccccc3)cc2)C1 (some centres not stated) [SR-301],Population Apoptotic (%),[1],26% and 51% and 37%
same,Population Fragmented Nuclei (%),[1],13% and 14% and 15%
same,Population Healthy Nuclei (%),[1],22% and 17% and 20%
same,Population Hoechst High Intensity Objects (%),[1],13% and 14%
same,Population Membrane Permeable-Phenotype (%),[1],8% and 3%
same,Population Mitochondria Different-Phenotype (%),[1],85% and 84%
same,Population Mitotic Cells (%),[1],73% and 48% and 62%
same,Population Normal (%),[1],86% and 85%
same,Population Pyknosed Nuclei (%),[1],64% and 67%
same,Population Tubulin-Different-Phenotype (%),[1],46% and 57% and 55%
same,Total Cell Count,[1],584 and 339 and 397
same,Population Apoptotic (%),[2],20% and 16% and 18%
same,Population Fragmented Nuclei (%),[2],5% and 8% and 4%
same,Population Healthy Nuclei (%),[2],41% and 36% and 50%
same,Population Membrane Permeable-Phenotype (%),[2],4% and 1% and 5%
same,Population Mitochondria Different-Phenotype (%),[2],41% and 30%
same,Population Mitotic Cells (%),[2],79% and 83% and 81%
same,Population Normal (%),[2],94% and 98% and 96%
same,Population Pyknosed Nuclei (%),[2],53% and 55% and 45%
same,Population Tubulin-Different-Phenotype (%),[2],43% and 26% and 29%
same,Total Cell Count,[2],247 and 189 and 243
same,Population Apoptotic (%),[3],68% and 73%
same,Population Fragmented Nuclei (%),[3],20% and 14% and 21%
same,Population Healthy Nuclei (%),[3],6% and 12% and 9%
same,Population Hoechst High Intensity Objects (%),[3],17%
same,Population Membrane Permeable-Phenotype (%),[3],10%
same,Population Mitochondria Different-Phenotype (%),[3],76% and 85% and 86%
same,Population Mitotic Cells (%),[3],31% and 26%
same,Population Normal (%),[3],82%
same,Population Pyknosed Nuclei (%),[3],73% and 68%
same,Population Tubulin-Different-Phenotype (%),[3],71% and 66%
same,Total Cell Count,[3],404 and 541 and 467
same,Population Apoptotic (%),[4],51% and 84% and 91%
same,Population Fragmented Nuclei (%),[4],9% and 13% and 19%
same,Population Healthy Nuclei (%),[4],28% and 26% and 20%
same,Population Hoechst High Intensity Objects (%),[4],8% and 13% and 20%
same,Population Mitochondria Different-Phenotype (%),[4],43% and 78% and 82%
same,Population Normal (%),[4],92% and 86% and 79%
same,Population Pyknosed Nuclei (%),[4],61% and 60%
same,Population Tubulin-Different-Phenotype (%),[4],43% and 40% and 57%
same,Total Cell Count,[4],225 and 185 and 216
same,Population Apoptotic (%),[5],26% and 40% and 55%
same,Population Fragmented Nuclei (%),[5],18% and 19%
same,Population Healthy Nuclei (%),[5],19% and 18% and 14%
same,Population Hoechst High Intensity Objects (%),[5],19% and 18% and 16%
same,Population Membrane Permeable-Phenotype (%),[5],6% and 5% and 2%
same,Population Mitochondria Different-Phenotype (%),[5],72% and 77% and 78%
same,Population Mitotic Cells (%),[5],73% and 60% and 44%
same,Population Normal (%),[5],80% and 81% and 83%
same,Population Pyknosed Nuclei (%),[5],61% and 62% and 66%
same,Population Tubulin-Different-Phenotype (%),[5],48% and 57% and 65%
same,Total Cell Count,[5],594 and 385 and 349
same,Population Apoptotic (%),[6],29% and 24%
same,Population Fragmented Nuclei (%),[6],3% and 2% and 6%
same,Population Healthy Nuclei (%),[6],64% and 67% and 57%
same,Population Hoechst High Intensity Objects (%),[6],3% and 2%
same,Population Membrane Permeable-Phenotype (%),[6],3% and 4%
same,Population Mitochondria Different-Phenotype (%),[6],41% and 43% and 33%
same,Population Mitotic Cells (%),[6],70% and 75%
same,Population Normal (%),[6],96% and 97%
same,Population Pyknosed Nuclei (%),[6],32% and 30% and 36%
same,Population Tubulin-Different-Phenotype (%),[6],52% and 36% and 34%
same,Total Cell Count,[6],298 and 240 and 293
same,Population Apoptotic (%),[7],81% and 77% and 85%
same,Population Fragmented Nuclei (%),[7],28% and 20% and 26%
same,Population Healthy Nuclei (%),[7],3% and 5%
same,Population Hoechst High Intensity Objects (%),[7],19% and 18% and 20%
same,Population Membrane Permeable-Phenotype (%),[7],8% and 9% and 0%
same,Population Mitochondria Different-Phenotype (%),[7],58% and 77% and 81%
same,Population Mitotic Cells (%),[7],18% and 22% and 14%
same,Population Normal (%),[7],80% and 81% and 79%
same,Population Pyknosed Nuclei (%),[7],68% and 74% and 69%
same,Population Tubulin-Different-Phenotype (%),[7],33% and 54%
same,Total Cell Count,[7],495 and 531 and 410
same,Population Apoptotic (%),[8],96% and 55% and 93%
same,Population Fragmented Nuclei (%),[8],15% and 11%
same,Population Healthy Nuclei (%),[8],36% and 42% and 39%
same,Population Hoechst High Intensity Objects (%),[8],17% and 10% and 14%
same,Population Membrane Permeable-Phenotype (%),[8],7% and 5% and 11%
same,Population Mitochondria Different-Phenotype (%),[8],95% and 51% and 90%
same,Population Normal (%),[8],82% and 89% and 85%
same,Population Pyknosed Nuclei (%),[8],48% and 45%
same,Population Tubulin-Different-Phenotype (%),[8],46% and 47% and 74%
same,Total Cell Count,[8],210 and 253 and 187
same,Population Apoptotic (%),[9],23% and 35% and 54%
same,Population Fragmented Nuclei (%),[9],21% and 28% and 19%
same,Population Healthy Nuclei (%),[9],17% and 11% and 15%
same,Population Hoechst High Intensity Objects (%),[9],22% and 24%
same,Population Membrane Permeable-Phenotype (%),[9],4% and 5%
same,Population Mitochondria Different-Phenotype (%),[9],54% and 70% and 71%
same,Population Mitotic Cells (%),[9],77% and 64% and 45%
same,Population Normal (%),[9],77% and 75%
same,Population Pyknosed Nuclei (%),[9],60% and 64%
same,Population Tubulin-Different-Phenotype (%),[9],39% and 52%
same,Total Cell Count,[9],604 and 398 and 345
same,Population Apoptotic (%),[10],20% and 12%
same,Population Fragmented Nuclei (%),[10],4% and 3%
same,Population Healthy Nuclei (%),[10],82% and 80% and 81%
same,Population Hoechst High Intensity Objects (%),[10],4% and 3%
same,Population Membrane Permeable-Phenotype (%),[10],3% and 1%
same,Population Mitochondria Different-Phenotype (%),[10],17% and 20% and 18%
same,Population Mitotic Cells (%),[10],76% and 79% and 87%
same,Population Normal (%),[10],95% and 96%
same,Population Pyknosed Nuclei (%),[10],12% and 15%
same,Population Tubulin-Different-Phenotype (%),[10],41% and 35% and 33%
same,Total Cell Count,[10],527 and 453 and 385
same,Population Apoptotic (%),[11],90% and 84% and 81%
same,Population Fragmented Nuclei (%),[11],37% and 29% and 32%
same,Population Healthy Nuclei (%),[11],2% and 3%
same,Population Hoechst High Intensity Objects (%),[11],22% and 20% and 23%
same,Population Membrane Permeable-Phenotype (%),[11],14% and 11%
same,Population Mitochondria Different-Phenotype (%),[11],71% and 57% and 77%
same,Population Mitotic Cells (%),[11],9% and 15% and 18%
same,Population Normal (%),[11],77% and 79% and 76%
same,Population Pyknosed Nuclei (%),[11],60% and 67% and 64%
same,Population Tubulin-Different-Phenotype (%),[11],28% and 64% and 55%
same,Total Cell Count,[11],401 and 536 and 484
same,Population Apoptotic (%),[12],92% and 82% and 60%
same,Population Fragmented Nuclei (%),[12],15% and 17% and 12%
same,Population Healthy Nuclei (%),[12],52% and 54% and 64%
same,Population Hoechst High Intensity Objects (%),[12],16% and 12% and 11%
same,Population Membrane Permeable-Phenotype (%),[12],4% and 6%
same,Population Mitochondria Different-Phenotype (%),[12],95% and 91% and 32%
same,Population Normal (%),[12],83% and 87% and 88%
same,Population Pyknosed Nuclei (%),[12],32% and 27% and 23%
same,Population Tubulin-Different-Phenotype (%),[12],46% and 86% and 45%
same,Total Cell Count,[12],209 and 191 and 306
